Assay results reported in ChEMBL document CHEMBL1137359, “Potent and orally bioavailable 8-bicyclo[2.2.2]octylxanthines as adenosine A1 receptor antagonists” (J Med Chem, 2006).
pEC50, pKi: −log10 of the molar value. In brackets after ≈: the same amount, converted by molar mass.

Key:
Rattus norvegicus [1] = assay: Volume of distribution in Sprague-Dawley rat at 1 mg/kg, po; type: ADME, organism-based; set-up: dose 1 mg/kg, route oral; settings: in vivo
In short: (§1)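 Pharmacokinetics after one oral dose in male Sprague-Dawley rats (1 mg/kg, or 2 mg dose), beagle dogs and cynomolgus monkeys (1 mg/kg). Bioavailability, half-life, clearance and volume of distribution reported as mean ± variation.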

[2] = Clearance in cynomolgus monkey at 1 mg/kg, po; type: ADME, organism-based, Macaca fascicularis; set-up: dose 1 mg/kg, route oral; settings: in vivo; in short: as §1
[3] = Oral bioavailability in Beagle dog at 1 mg/kg, po; type: ADME, organism-based, Canis lupus familiaris; settings: in vivo; in short: as §1
[4] = Half life in cynomolgus monkey at 1 mg/kg, po; type: ADME, organism-based, Macaca fascicularis; set-up: dose 1 mg/kg, route oral; settings: in vivo; in short: as §1
[5] = Solubility in 0.9% saline; type: physicochemical
In short: (§2)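 Solubility of each compound measured in sterile water for injection, 0.9% saline, 5% dextrose in water, ethanol and octanol; values in mg/mL from duplicate determinations per solvent, individual values varying <5%.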

Adenosine receptor A2a [6] = molecular target: Adenosine receptor A2a (Homo sapiens, UniProt P29274); assay: Displacement of [125I]ZM-241385 from human adenosine A2A receptor expressed in HEK cells; type: cell-based, HEK293
Sequence of Adenosine receptor A2a (Homo sapiens, UniProt P29274) (P29274 whole entry): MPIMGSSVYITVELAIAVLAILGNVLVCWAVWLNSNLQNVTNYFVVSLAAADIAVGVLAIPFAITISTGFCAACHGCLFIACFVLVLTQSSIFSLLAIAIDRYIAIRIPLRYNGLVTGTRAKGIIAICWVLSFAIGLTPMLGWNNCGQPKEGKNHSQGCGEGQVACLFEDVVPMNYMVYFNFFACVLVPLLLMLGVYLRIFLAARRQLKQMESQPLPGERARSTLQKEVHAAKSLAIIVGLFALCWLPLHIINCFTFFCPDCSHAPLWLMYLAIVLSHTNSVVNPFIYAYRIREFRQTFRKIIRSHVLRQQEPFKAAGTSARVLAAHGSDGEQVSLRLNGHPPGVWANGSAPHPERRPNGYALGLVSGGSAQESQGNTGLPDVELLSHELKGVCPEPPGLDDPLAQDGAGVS
In short: (§3)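 Membranes from stably transfected CHO-K1 (hA1) or HEK (hA2A, hA2B, hA3) cells, 2 h at room temperature in 50 mM HEPES pH 7.4, 1 mM EDTA, 5 mM MgCl2, 1 U/mL adenosine deaminase. 5% DMSO final except hA3. Full curves 10^-11–10^-5 M, seven concentrations, four determinations each. Filtration, γ-counting, Ki derived.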

Adenosine receptor A3 = molecular target: T1, Adenosine receptor A3 (Homo sapiens, UniProt P0DMS8); assay: Displacement of [125I]ABA from human adenosine A3 receptor expressed in HEK cells; type: cell-based, HEK293
T1 sequence (P0DMS8 whole entry): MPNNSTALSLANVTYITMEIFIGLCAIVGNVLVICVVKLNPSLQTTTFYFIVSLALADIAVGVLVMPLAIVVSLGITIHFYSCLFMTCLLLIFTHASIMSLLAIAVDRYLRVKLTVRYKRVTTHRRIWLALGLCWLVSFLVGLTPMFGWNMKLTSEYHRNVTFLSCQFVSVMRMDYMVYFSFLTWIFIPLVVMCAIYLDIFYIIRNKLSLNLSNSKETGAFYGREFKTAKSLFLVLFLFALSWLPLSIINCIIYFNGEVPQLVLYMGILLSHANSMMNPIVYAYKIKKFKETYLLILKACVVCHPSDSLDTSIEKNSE
In short: as §3, with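 “hA3. Radioligands: 0.3 nM (hA1) or 0.6 nM (hA3) 125I-ABA, 0.7 nM 125I-ZM241385, 0.5 nM A2B ligand.” for “hA3.”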

Adenosine receptor A1 [7] = molecular target: T2, Adenosine receptor A1 (Rattus norvegicus, UniProt P25099); assay: Displacement of [3H]CPX from rat brain cortex adenosine A1 receptor
T2 sequence (P25099 whole entry): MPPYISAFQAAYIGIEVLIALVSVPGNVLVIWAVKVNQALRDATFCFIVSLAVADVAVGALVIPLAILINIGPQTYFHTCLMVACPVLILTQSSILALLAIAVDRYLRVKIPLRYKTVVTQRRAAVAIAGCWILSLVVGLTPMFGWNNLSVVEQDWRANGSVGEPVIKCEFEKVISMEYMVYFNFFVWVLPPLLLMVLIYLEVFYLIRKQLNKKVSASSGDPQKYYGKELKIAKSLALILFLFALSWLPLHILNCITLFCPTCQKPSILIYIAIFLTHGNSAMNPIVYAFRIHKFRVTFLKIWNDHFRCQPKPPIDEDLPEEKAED
In short: (§4)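 Crude membranes (10-20 µg protein) from rat brain cortex (A1, 2 nM 3H-CPX) or striatum (A2A, 0.5-1.2 nM 3H-ZM241385) incubated 90 min at room temperature in 50 mM Tris-HCl pH 7.4 with 2 U/mL adenosine deaminase. Stopped with ice-cold buffer, then vacuum filtration and scintillation counting. Ki from concentration-response displacement.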

Rattus norvegicus [8] = assay: Natriuretic effect in orally dosed rat; type: ADME, organism-based; settings: po
In short: (§5)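 Male Sprague-Dawley rats in metabolic cages dosed by gavage in 0.5% CMC suspension, 0.001-3 mg/kg (n=3-5 per group; vehicle n=3). Urine collected 4 h, volume measured gravimetrically, Na and K by flame photometry. Urine flow and UNaV expressed per hour, averaged over 4 h.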

[9] = Half life in Sprague-Dawley rat at 1 mg/kg, po; type: ADME, organism-based; set-up: dose 1 mg/kg, route oral; settings: in vivo; in short: as §1
[10] = Clearance in Sprague-Dawley rat at 1 mg/kg, po; type: ADME, organism-based; set-up: dose 1 mg/kg, route oral; settings: in vivo; in short: as §1
Rattus norvegicus [11] = assay: Diuretic effect in orally dosed rat; type: ADME, organism-based; settings: Urine, po; in short: as §5
Canis familiaris = assay: Volume of distribution in Beagle dog at 1 mg/kg, po; type: ADME, organism-based, Canis lupus familiaris; set-up: dose 1 mg/kg, route oral; settings: in vivo; in short: as §1
Adenosine receptor A2b = molecular target: T3, Adenosine receptor A2b (Homo sapiens, UniProt P29275); assay: Displacement of [125I]3-(4-aminobenzyl)-8-phenyloxyacetate-1-propyl-xanthine from human adenosine A2B receptor expressed in HEK cells; type: cell-based, HEK293; in short: as §3
T3 sequence (P29275 whole entry): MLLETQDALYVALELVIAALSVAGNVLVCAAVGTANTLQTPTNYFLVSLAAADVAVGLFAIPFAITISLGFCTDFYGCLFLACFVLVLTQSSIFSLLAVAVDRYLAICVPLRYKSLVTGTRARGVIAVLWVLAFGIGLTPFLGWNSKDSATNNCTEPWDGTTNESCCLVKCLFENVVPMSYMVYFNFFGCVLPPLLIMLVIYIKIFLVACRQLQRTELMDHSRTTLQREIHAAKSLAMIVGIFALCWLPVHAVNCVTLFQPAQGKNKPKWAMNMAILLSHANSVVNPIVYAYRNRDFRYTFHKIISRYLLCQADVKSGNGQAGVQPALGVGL

[12] = Half life in Beagle dog at 1 mg/kg, po; type: ADME, organism-based, Canis lupus familiaris; set-up: dose 1 mg/kg, route oral; settings: in vivo; in short: as §1
[13] = Aqueous solubility of the compound; type: physicochemical; settings: water; in short: as §2
[14] = Solubility in 5% dextrose in water; type: physicochemical; in short: as §2
Cynomolgus monkey = assay: Volume of distribution in cynomolgus monkey at 1 mg/kg, po; type: ADME, organism-based, Macaca fascicularis; set-up: dose 1 mg/kg, route oral; settings: in vivo; in short: as §1
[15] = Oral bioavailability in Sprague-Dawley rat at 1 mg/kg, po; type: ADME, organism-based; settings: in vivo; in short: as §1
[16] = Oral bioavailability in cynomolgus monkey at 1 mg/kg, po; type: ADME, organism-based, Macaca fascicularis; settings: in vivo; in short: as §1
Adenosine receptor A2a [17] = molecular target: Adenosine receptor A2a (Rattus norvegicus, UniProt P30543); assay: Displacement of [3H]ZM-241385 from rat brain striatum adenosine A2A receptor; in short: as §4
Sequence of Adenosine receptor A2a (Rattus norvegicus, UniProt P30543) (P30543 whole entry): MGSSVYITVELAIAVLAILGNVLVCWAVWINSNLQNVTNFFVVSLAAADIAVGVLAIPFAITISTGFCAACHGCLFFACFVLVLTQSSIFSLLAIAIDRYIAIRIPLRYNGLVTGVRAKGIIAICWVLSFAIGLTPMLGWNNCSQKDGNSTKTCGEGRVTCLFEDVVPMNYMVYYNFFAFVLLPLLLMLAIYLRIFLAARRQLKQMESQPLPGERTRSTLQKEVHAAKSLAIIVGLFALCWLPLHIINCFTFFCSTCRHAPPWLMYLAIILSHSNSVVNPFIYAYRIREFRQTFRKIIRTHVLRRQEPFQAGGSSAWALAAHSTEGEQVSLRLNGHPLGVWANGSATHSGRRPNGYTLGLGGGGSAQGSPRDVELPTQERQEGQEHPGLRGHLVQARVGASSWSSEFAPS

Rattus norvegicus [18] = species on record: Rattus norvegicus; assay: Reversal of CPA inhibition of isoproterenol-stimulated rat atria; type: functional, organism-based; settings: Cardiac atrium
In short: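 Isolated rat atria in Krebs buffer at 37 °C gassed with 95% O2/5% CO2, pH 7.4, stimulated with 30 nM isoproterenol. EC50 taken at 50% restoration, 5 atria per dose group.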

[19] = Clearance in Beagle dog at 1 mg/kg, po; type: ADME, organism-based, Canis lupus familiaris; set-up: dose 1 mg/kg, route oral; settings: in vivo; in short: as §1
[20] = molecular target: T4, Adenosine receptor A3 (Homo sapiens) (UniProt P0DMS8); assay: Displacement of [125I]ABA from human adenosine A3 receptor expressed in HEK cells relative to control; type: cell-based; set-up: concentration or dose not given beside the values; settings: HEK293
T4 sequence (whole entry): T1 sequence (P0DMS8 whole entry)
In short: (§6)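 Single-point screen at 1 µM antagonist, run in duplicate, on transfected-cell membranes: CHO-K1 (hA1), HEK (hA2A, hA2B, hA3). 2 h at room temperature in 50 mM HEPES pH 7.4, 1 mM EDTA, 5 mM MgCl2, 1 U/mL adenosine deaminase; 5% DMSO except hA3. Nonspecific binding with 50 µM XAC, or 10 µM BW-1433 for hA3. Result is % radioligand bound relative to control.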

[21] = molecular target: T5, Adenosine receptor A2b (Homo sapiens) (UniProt P29275); assay: Displacement of [125I]3-(4-aminobenzyl)-8-phenyloxyacetate-1-propyl-xanthine from human adenosine A2B receptor expressed in HEK cells relative to control; type: cell-based; set-up: concentration or dose not given beside the values; settings: HEK293; in short: as §6
T5 sequence (whole entry): T3 sequence (P29275 whole entry)

[22] = molecular target: Adenosine receptors; A1 & A2a (Homo sapiens) (UniProt P30542+P29274); assay: Selectivity for human adenosine A1 receptor over human adenosine A2A receptor; type: protein assay
[23] = Clearance in Sprague-Dawley rat at 2 mg, po; type: ADME, organism-based; settings: in vivo; in short: as §1
Adenosine receptor A1 [24] = molecular target: T6, Adenosine receptor A1 (Homo sapiens, UniProt P30542); assay: Displacement of [125I]ABA from human adenosine A1 receptor expressed in CHOK1 cells; type: cell-based, CHO-K1; in short: as §3
T6 sequence (P30542 whole entry): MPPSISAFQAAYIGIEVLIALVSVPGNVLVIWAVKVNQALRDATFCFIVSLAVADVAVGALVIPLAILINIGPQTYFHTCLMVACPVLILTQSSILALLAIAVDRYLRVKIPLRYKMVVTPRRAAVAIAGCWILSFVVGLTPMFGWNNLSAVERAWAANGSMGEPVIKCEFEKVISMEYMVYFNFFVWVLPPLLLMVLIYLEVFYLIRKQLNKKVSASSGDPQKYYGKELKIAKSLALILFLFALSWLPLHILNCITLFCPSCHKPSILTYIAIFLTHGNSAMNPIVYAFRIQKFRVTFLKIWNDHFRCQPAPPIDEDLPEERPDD

[25] = Solubility in octanol; type: physicochemical; in short: as §2
Rattus norvegicus [26] = assay: Volume of distribution in Sprague-Dawley rat at 2 mg, po; type: ADME, organism-based; settings: in vivo; in short: as §1
[27] = Oral bioavailability in Sprague-Dawley rat at 2 mg, po; type: ADME, organism-based; settings: in vivo; in short: as §1
[28] = Half life in Sprague-Dawley rat at 2 mg, po; type: ADME, organism-based; settings: in vivo; in short: as §1
[29] = Solubility in ethanol; type: physicochemical; in short: as §2
[30] = molecular target: Adenosine receptor A2a (Rattus norvegicus) (UniProt P30543); assay: Displacement of [3H]ZM241385 from rat brain striatum adenosine A2A receptor relative to control
Sequence of Adenosine receptor A2a (Rattus norvegicus) (P30543 whole entry): as the sequence (P30543 whole entry) above

| Structure (SMILES) | solubility [5] [mg/mL] | pKi (Adenosine receptor A2a [6]) | pKi (Adenosine receptor A1 [7]) | half-life [9] [min] | CL/F [10] [mL/min/kg] | pKi (Adenosine receptor A2b) | solubility [13] [mg/mL] | solubility [14] [mg/mL] | bioavailability [15] [%] | Activity [20] [%] | pKi (Adenosine receptor A1 [24]) | further results |
| --- | --- | --- | --- | --- | --- | --- | --- | --- | --- | --- | --- | --- |
| CCCn1c(=O)c2[nH]c([C@]34CC[C@](CCC(=O)O)(CC3)CC4)nc2n(CCC)c1=O | 25.4 (≈ 61 mM) | 5.19 | 8.89 | 188 | 1.56 | 7.05 | 24.4 (≈ 58.6 mM) | 12.4 (≈ 29.8 mM) | 99 |  |  | Vdss (Rattus norvegicus [1]): 0.32 L/kg; CL/F [2]: 5.82 mL/min/kg; bioavailability [3]: 78%; half-life [4]: 666 min; pKi (Adenosine receptor A3): < 5.00; ED50 (Rattus norvegicus [8]): 0.015 mg/kg; ED50 (Rattus norvegicus [11]): 0.015 mg/kg; Vdss (Canis familiaris): 2.64 L/kg; half-life [12]: 384 min; Vdss (Cynomolgus monkey): 4.25 L/kg; bioavailability [16]: 94%; pKi (Adenosine receptor A2a [17]): 5.61; pEC50 (Rattus norvegicus [18]): 7.79; Kb (Rattus norvegicus [18]; read-out: pA2 (converted)): 0.158 nM; CL/F [19]: 11.8 mL/min/kg |
| CCCn1c(=O)c2nc([C@]34CC[C@](C(=O)O)(CC3)CC4)[nH]c2n(CCC)c1=O | 29.8 (≈ 76.7 mM) | 5.97 | 8.11 |  |  |  | 18.1 (≈ 46.6 mM) | 63 (≈ 162 mM) |  | 100 | 7.48 | Activity [21]: 48%; Ratio Ki [22]: 32; CL/F [23]: 2.26 mL/min/kg; solubility [25]: 60 mg/mL (≈ 154 mM); Vdss (Rattus norvegicus [26]): 0.57 L/kg; bioavailability [27]: 97%; half-life [28]: 128 min; solubility [29]: 51 mg/mL (≈ 131 mM) |
| CCCn1c(=O)c2nc([C@]34CC[C@](CCCC(=O)O)(CC3)CC4)[nH]c2n(CCC)c1=O |  |  | 8.40 | 122 | 7.1 | 6.90 | 0.5 (≈ 1.16 mM) |  | 48 | 26 | 7.54 | Activity [30]: 50% |
